Results on 13 compounds are retold here after ChEMBL document CHEMBL1828538, “Synthesis and pharmacological evaluation of indole-based sigma receptor ligands” (Eur J Med Chem, 2011).

The term pKi denotes −log10 of the Ki, conventionally taken in molar units. Lower therefore signals a high Ki.

pKi: −log10 of the molar value.

For experiment [1], the species on record is Rattus norvegicus. Put plainly: Selectivity ratio of Ki for sigma 1 receptor in rat brain membrane to sigma 2 receptor in rat brain membrane. Format: cell membranes.
Experiment [2] addresses Sigma non-opioid intracellular receptor 1 (Rattus norvegicus, UniProt Q9R0C9). Kind of experiment: Displacement of (-)-[3H]pentazocine from sigma 1 receptor in rat brain membrane after 120 mins. Format: cell membranes.
Experiment [3] is described as follows: Displacement of [3H]di-o-tolylguanidine from sigma 2 receptor in rat brain membrane after 120 mins. The format is cell membranes. In outline: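 Rat whole-brain homogenate without cerebellum (400–500 μg) incubated with 3 nM [3H]DTG plus 300 nM (+)-pentazocine to mask sigma-1 sites. Filtration through PEI-soaked glass fiber, scintillation counting, run in duplicate. Ki by Cheng-Prusoff.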
For orientation: Displacement assays read how much labelled ligand stays bound in the presence of the test substance.

Experiment [4] is described as follows: Binding affinity to sigma 2 receptor. In outline: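 Rat whole-brain homogenate without cerebellum (400–500 μg) incubated with 3 nM [3H]DTG plus 300 nM (+)-pentazocine to mask sigma-1 sites. […] Filtration through PEI-soaked glass fiber, scintillation counting, run in duplicate. Ki by Cheng-Prusoff.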

Sequence of Sigma non-opioid intracellular receptor 1 (Q9R0C9 whole entry): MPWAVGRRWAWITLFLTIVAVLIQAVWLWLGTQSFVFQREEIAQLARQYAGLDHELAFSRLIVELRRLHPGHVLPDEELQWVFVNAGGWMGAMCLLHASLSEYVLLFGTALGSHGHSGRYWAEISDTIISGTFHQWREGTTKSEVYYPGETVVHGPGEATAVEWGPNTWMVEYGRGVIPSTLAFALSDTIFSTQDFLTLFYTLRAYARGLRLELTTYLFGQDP

As for `Fc1ccc(-c2cn(CCCCN3CCN(C4CCCCC4)CC3)c3ccccc23)cc1`, the Ratio Ki in experiment [1] is 4.

In the case of `COc1cc2c(cc1OC)CN(CCCCn1cc(-c3ccccc3)c3ccccc31)CC2`, the pKi in experiment [2] was 6.15; in experiment [3], 7.33. In experiment [1], the Ratio Ki stood at 15.4.

As to `Fc1ccc(N2CCN(CCCCn3cc(-c4ccccc4)c4ccccc43)CC2)cc1`, the pKi was 6.65 in experiment [2] and 8.00 in experiment [3]. Further, the Ratio Ki in experiment [1] is 22.3.

As to `c1ccc(-c2cn(CCCCN3CCN(C4CCCCC4)CC3)c3ccccc23)cc1`, the pKi in experiment [2] is 7.03; in experiment [3], 7.91. Further, in experiment [1], the Ratio Ki was determined as 7.5.

Take `CC(=O)c1ccc2c(ccn2CCCCN2CCN(c3ccc(F)cc3)CC2)c1`: the pKi was 8.67 in experiment [2] and 8.48 in experiment [3]. Also, in experiment [1], the Ratio Ki was 0.6.

As for `COc1cc2c(cc1OC)CN(CCCCn1cc(-c3ccoc3)c3ccccc31)CC2`, the negative logarithm of the Ki (pKi) in experiment [2] was 6.21; in experiment [3], 7.92. For the same compound, in experiment [1], the Ratio Ki came out at 51.1.

Turning to `c1ccc2c(c1)c(-c1ccoc1)cn2CCCCN1CCN(C2CCCCC2)CC1`, the values for the pKi in experiment [2] and in experiment [3] were 7.46 and 8.00, respectively. Also, the Ratio Ki in experiment [1] was found to be 3.4.

Take `Fc1ccc(N2CCN(CCCCn3cc(-c4ccoc4)c4ccccc43)CC2)cc1`: the values for the pKi in experiment [2] and in experiment [3] were 6.55 and 6.80, respectively. Further, in experiment [1], the Ratio Ki amounted to 1.8.

Consider `Fc1ccc(N2CCN(CCCCn3ccc4ccccc43)CC2)cc1`, for which, in experiment [2], the pKi is 7.15. In experiment [1], the Ratio Ki was determined as 5.4.

Turning to `CC(=O)c1ccc2c(ccn2CCCCN2CCN(C3CCCCC3)CC2)c1`, the values for the pKi in experiment [2] and in experiment [3] were 8.27 and 8.64, respectively. The Ratio Ki in experiment [1] stood at 2.3.

For `COc1cc2c(cc1OC)CN(CCCCn1ccc3ccccc31)CC2`, the pKi in experiment [2] was 6.85.

Consider `COc1cc2c(cc1OC)CN(CCCCn1ccc3cc(C(C)=O)ccc31)CC2`, for which the figures for the pKi in experiment [2] and in experiment [3] were 7.84 and 8.85, respectively. Besides, in experiment [1], the Ratio Ki was found to be 10.2.

On to `COc1cc2c(cc1OC)CN(CCCCNC(=O)c1cc(Br)cc(OC)c1OC)CC2`, for which the pKi in experiment [4] was 8.09.
